What was measured:
[1] = target: Glycogen synthase kinase-3 alpha (Homo sapiens, UniProt P49840); experiment: Inhibition of N-terminal NanoLuc-fused full length GSK3A (unknown origin) transfected in HEK293T cells incubated for 2 hrs in presence of tracer K8 by NanoBRET assay; assay type: cell-based
Outline: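 Cellular target engagement by NanoBRET in intact cells expressing NanoLuc-fused GSK3A or GSK3B, with EC50 values derived from tracer displacement.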

[2] = target: Vascular endothelial growth factor receptor 1 (Homo sapiens) (UniProt P17948); experiment: Inhibition of recombinant FLT1 (unknown origin) at 10 uM by DSF assay relative to staurosporine
Chain of Vascular endothelial growth factor receptor 1 (Homo sapiens) (P17948 whole entry): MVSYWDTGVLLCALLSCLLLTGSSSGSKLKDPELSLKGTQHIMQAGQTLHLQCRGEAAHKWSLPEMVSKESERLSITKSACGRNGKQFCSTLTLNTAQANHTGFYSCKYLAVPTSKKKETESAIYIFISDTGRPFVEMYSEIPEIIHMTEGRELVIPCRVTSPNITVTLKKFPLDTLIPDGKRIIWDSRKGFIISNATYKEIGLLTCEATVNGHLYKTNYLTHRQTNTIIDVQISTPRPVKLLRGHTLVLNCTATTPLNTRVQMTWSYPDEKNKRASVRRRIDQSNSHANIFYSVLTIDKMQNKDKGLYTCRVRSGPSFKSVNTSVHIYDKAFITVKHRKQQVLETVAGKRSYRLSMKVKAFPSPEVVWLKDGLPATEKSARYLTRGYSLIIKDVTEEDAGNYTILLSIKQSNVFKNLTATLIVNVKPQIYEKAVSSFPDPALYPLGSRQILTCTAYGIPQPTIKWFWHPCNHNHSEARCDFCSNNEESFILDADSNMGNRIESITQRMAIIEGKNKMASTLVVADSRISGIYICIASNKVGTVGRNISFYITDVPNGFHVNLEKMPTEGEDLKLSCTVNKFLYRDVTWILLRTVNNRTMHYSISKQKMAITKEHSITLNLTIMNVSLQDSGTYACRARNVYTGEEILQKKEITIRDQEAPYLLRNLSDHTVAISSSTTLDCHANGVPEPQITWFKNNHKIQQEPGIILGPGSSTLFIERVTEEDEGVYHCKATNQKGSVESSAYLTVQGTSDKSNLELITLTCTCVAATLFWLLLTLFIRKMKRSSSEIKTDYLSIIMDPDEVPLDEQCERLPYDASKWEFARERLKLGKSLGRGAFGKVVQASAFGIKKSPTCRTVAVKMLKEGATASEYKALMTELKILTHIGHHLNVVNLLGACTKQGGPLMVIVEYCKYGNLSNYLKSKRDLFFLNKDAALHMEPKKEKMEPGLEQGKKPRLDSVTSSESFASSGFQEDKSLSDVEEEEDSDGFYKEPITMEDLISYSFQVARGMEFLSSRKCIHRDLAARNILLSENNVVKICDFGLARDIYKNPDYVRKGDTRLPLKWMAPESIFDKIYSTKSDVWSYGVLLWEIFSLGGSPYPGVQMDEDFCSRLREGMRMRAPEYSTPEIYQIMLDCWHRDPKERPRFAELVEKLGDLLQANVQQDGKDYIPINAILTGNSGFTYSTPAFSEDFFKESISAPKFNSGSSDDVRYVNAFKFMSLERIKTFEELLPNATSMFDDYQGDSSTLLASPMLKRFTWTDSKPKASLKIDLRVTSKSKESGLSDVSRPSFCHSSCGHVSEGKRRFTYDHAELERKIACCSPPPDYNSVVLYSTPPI
Outline: (§1)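 Differential scanning fluorimetry on an in-house panel of 90 recombinant kinases. Stabilization is read as the shift in melting temperature (ΔTm) relative to ligand-free protein. Staurosporine served as the positive control, and binding was also compared against its ΔTm.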

[3] = target: Glycogen synthase kinase-3 beta (Homo sapiens, UniProt P49841); experiment: Binding affinity to recombinant GSK3B (unknown origin) assessed as change in melting temperature at 10 uM by DSF assay; outline: as §1
Chain of Glycogen synthase kinase-3 beta (P49841 whole entry, looked up): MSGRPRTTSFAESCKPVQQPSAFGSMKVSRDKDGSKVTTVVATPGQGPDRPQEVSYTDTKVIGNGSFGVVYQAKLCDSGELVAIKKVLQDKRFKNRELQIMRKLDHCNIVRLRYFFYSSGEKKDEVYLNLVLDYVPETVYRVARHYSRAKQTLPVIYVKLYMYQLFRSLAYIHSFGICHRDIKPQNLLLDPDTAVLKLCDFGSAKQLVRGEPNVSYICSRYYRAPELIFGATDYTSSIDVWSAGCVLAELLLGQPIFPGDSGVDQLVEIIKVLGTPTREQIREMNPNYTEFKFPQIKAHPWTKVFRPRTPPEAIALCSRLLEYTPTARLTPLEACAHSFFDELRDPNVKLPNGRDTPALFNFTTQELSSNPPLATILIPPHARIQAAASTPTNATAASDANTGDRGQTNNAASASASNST

[4] = target: Mitogen-activated protein kinase 8 (Homo sapiens) (UniProt P45983); experiment: Inhibition of JNK1 (unknown origin) assessed as residual activity at 1 uM by Kinomescan assay relative to staurosporine
Chain of Mitogen-activated protein kinase 8 (Homo sapiens) (P45983 whole entry): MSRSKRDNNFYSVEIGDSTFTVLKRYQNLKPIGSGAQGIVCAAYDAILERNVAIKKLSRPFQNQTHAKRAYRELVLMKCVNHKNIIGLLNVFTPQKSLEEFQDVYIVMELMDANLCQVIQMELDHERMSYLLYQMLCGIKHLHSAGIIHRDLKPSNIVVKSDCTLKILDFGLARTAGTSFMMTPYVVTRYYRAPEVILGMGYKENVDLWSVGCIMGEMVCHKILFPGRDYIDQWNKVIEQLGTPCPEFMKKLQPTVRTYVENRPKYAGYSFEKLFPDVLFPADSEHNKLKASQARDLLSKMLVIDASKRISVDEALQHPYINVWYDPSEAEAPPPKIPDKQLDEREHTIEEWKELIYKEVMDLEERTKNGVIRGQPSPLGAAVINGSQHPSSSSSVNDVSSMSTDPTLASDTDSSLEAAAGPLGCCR

[5] = target: T1, Bone morphogenetic protein receptor type-2 (Homo sapiens) (UniProt Q13873); experiment: Inhibition of recombinant BMPR2 (unknown origin) at 10 uM by DSF assay relative to […]
T1 sequence (whole entry): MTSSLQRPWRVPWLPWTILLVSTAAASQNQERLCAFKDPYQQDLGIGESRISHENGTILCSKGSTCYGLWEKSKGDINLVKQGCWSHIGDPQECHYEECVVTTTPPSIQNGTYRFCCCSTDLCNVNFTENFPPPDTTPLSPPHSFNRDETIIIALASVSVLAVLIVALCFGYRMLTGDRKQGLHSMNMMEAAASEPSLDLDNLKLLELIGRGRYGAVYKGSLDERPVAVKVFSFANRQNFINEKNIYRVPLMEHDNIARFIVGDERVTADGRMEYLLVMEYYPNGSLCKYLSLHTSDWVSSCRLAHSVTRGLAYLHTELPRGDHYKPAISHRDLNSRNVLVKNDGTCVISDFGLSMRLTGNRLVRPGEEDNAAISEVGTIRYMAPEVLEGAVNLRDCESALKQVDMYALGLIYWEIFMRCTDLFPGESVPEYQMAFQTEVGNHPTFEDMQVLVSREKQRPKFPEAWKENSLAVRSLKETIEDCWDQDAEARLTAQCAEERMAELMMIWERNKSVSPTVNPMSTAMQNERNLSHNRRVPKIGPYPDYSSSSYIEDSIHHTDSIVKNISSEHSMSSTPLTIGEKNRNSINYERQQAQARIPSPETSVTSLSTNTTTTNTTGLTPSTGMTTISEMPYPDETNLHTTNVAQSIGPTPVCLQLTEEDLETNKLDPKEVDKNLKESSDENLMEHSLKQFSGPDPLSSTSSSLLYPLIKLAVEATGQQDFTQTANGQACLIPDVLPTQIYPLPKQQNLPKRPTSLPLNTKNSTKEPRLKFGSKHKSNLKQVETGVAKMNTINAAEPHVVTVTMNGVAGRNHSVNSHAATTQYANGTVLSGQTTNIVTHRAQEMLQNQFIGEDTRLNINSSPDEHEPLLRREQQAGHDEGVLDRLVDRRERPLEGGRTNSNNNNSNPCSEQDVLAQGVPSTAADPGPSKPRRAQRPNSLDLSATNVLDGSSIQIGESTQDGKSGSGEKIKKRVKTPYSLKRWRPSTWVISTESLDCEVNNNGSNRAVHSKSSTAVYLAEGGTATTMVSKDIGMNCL

[6] = target: T2, Mitogen-activated protein kinase 15 (Homo sapiens) (UniProt Q8TD08); experiment: Inhibition of recombinant MAPK15 (unknown origin) at 10 uM by DSF assay relative to staurosporine; outline: as §1
T2 sequence (whole entry): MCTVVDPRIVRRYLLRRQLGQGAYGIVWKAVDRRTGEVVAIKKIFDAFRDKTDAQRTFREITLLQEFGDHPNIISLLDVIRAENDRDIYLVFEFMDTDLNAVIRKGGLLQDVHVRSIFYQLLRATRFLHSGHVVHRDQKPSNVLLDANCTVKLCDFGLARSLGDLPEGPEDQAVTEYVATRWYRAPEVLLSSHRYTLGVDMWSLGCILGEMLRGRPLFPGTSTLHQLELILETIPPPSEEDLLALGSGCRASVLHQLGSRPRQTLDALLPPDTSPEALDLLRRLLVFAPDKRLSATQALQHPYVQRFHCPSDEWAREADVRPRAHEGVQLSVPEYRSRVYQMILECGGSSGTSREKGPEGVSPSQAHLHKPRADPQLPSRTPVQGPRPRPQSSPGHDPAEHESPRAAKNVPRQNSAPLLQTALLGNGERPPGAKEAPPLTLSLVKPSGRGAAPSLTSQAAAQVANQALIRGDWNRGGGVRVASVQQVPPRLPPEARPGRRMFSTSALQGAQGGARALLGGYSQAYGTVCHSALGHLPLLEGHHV

[7] = target: Vascular endothelial growth factor receptor 1 (Homo sapiens) (UniProt P17948); experiment: Binding affinity to recombinant FLT1 (unknown origin) assessed as change in melting temperature at 10 uM by DSF assay; outline: as §1
[8] = target: T1, Bone morphogenetic protein receptor type-2 (Homo sapiens); experiment: Inhibition of BMPR2 (unknown origin) assessed as residual activity at 1 uM by Kinomescan assay relative to staurosporine

Chain of Glycogen synthase kinase-3 alpha (P49840 whole entry, the tested form may be a part): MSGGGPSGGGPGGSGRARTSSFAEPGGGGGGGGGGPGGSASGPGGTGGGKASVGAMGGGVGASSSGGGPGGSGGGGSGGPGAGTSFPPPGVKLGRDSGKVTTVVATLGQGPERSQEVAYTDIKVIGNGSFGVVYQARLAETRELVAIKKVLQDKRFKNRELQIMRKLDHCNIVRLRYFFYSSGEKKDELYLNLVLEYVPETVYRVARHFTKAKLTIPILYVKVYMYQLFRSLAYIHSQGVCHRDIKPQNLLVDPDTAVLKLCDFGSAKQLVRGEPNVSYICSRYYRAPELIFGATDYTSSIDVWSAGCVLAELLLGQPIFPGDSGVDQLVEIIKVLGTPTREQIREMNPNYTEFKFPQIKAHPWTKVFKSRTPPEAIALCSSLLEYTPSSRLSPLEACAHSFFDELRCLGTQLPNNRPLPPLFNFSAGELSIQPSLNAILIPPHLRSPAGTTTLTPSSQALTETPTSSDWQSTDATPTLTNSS

- IC50 [1]: 11 µM
- inhibition [2]: 36%
- ΔTm [3]: 8.4 °C
- Activity [4]: 27%
- inhibition [5]: 103%
- ΔTm [7]: 4.2 °C
- Activity [8]: 8.3%
SMILES: O=C1NCCc2ccc(cc2)Nc2nccc(n2)Nc2cc1[nH]n2
- inhibition [6]: 26%

Reference: ChEMBL document CHEMBL5247671, “Design and Synthesis of Pyrazole-Based Macrocyclic Kinase Inhibitors Targeting BMPR2” (ACS Med Chem Lett, 2023)
